Measurements reported in ChEMBL document CHEMBL1149164, “Design of potent and selective agonists for the human vasopressin V1b receptor based on modifications of [deamino-cys1]arginine vasopressin at position 4” (J Med Chem, 2004).
Bridge positions count the residues as written; N and C are the ends. Square brackets hold non-standard residues; d marks the D form. Peptide text beside a SMILES is read from it. Cha = N[C@@H](CC1CCCCC1)C(=O)O; Mpa = O=C(O)CCS

How the values were obtained:
Vasopressin V2 receptor = Vasopressin V2 receptor (Homo sapiens, UniProt P30518); assay: Binding affinity against human vasopressin V2 receptor was determined by using plasma membranes from CHO cells stably transfected with VP/OT receptors; type: cell membranes
Sequence of Vasopressin V2 receptor (P30518 whole entry): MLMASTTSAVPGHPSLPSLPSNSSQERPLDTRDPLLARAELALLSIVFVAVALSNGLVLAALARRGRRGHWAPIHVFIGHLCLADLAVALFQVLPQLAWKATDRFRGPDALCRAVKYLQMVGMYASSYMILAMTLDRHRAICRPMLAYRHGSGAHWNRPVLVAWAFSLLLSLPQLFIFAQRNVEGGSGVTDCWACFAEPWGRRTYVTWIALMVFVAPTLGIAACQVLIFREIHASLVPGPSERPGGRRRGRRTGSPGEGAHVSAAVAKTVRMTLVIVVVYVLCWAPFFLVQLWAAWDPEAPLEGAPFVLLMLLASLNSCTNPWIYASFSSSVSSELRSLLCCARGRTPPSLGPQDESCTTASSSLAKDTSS
How it was run: (§1)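 Competition binding on plasma membranes from stably transfected CHO cells (human receptors). Membranes (1–20 µg protein) incubated 60 min at 30 °C in 50 mM Tris-HCl pH 7.4, 3 mM MgCl2, 1 mg/mL BSA, leupeptine, 0.1 mM PMSF, with 0.5–3 nM [3H]AVP and increasing analogue; nonspecific binding with 1 µM AVP.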

Vasopressin V1a receptor = Vasopressin V1a receptor (Homo sapiens, UniProt P37288); assay: Binding affinity against human vasopressin V1a receptor was determined by using plasma membranes from CHO cells stably transfected with VP/OT receptors; type: cell membranes; how it was run: as §1
Sequence of Vasopressin V1a receptor (P37288 whole entry): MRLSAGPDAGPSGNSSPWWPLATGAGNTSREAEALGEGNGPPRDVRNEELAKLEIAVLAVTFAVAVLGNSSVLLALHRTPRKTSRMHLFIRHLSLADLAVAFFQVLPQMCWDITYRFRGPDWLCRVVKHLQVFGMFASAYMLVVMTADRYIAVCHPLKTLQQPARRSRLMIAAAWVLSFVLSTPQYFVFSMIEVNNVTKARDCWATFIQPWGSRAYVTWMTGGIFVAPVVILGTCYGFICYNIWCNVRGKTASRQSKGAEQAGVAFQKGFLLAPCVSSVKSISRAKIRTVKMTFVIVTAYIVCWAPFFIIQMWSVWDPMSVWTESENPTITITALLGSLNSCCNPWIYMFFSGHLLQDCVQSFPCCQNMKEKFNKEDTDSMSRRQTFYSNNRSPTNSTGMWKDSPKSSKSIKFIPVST

Compound	Ki (Vasopressin V2 receptor)	Ki (Vasopressin V1a receptor)
CC[C@H](C)[C@@H]1NC(=O)[C@H](Cc2ccccc2)NC(=O)[C@H](Cc2ccc(O)cc2)NC(=O)CCSSC[C@@H](C(=O)N2CCC[C@H]2C(=O)N[C@@H](CCCN=C(N)N)C(=O)NCC(N)=O)NC(=O)[C@H](CC(N)=O)NC1=O	9.9 nM	16.8 nM
CC(C)C[C@@H]1NC(=O)[C@H](Cc2ccccc2)NC(=O)[C@H](Cc2ccc(O)cc2)NC(=O)CCSSC[C@@H](C(=O)N2CCC[C@H]2C(=O)N[C@@H](CCCN=C(N)N)C(=O)NCC(N)=O)NC(=O)[C@H](CC(N)=O)NC1=O	245 nM	44.1 nM
CC[C@@H]1NC(=O)[C@H](Cc2ccccc2)NC(=O)[C@H](Cc2ccc(O)cc2)NC(=O)CCSSC[C@@H](C(=O)N2CCC[C@H]2C(=O)N[C@@H](CCCN=C(N)N)C(=O)NCC(N)=O)NC(=O)[C@H](CC(N)=O)NC1=O (stereo in doubt)	2.1 nM	19.7 nM
NC(=O)CNC(=O)[C@H](CCCN=C(N)N)NC(=O)[C@@H]1CCCN1C(=O)[C@@H]1CSSCCC(=O)N[C@@H](Cc2ccc(O)cc2)C(=O)N[C@@H](Cc2ccccc2)C(=O)N[C@@H](CCC(=O)O)C(=O)N[C@@H](CC(N)=O)C(=O)N1 (stereo in doubt)	1090 nM	436 nM
NCCCC[C@@H]1NC(=O)[C@H](Cc2ccccc2)NC(=O)[C@H](Cc2ccc(O)cc2)NC(=O)CCSSC[C@@H](C(=O)N2CCC[C@H]2C(=O)N[C@@H](CCCN=C(N)N)C(=O)NCC(N)=O)NC(=O)[C@H](CC(N)=O)NC1=O (stereo in doubt)	11200 nM	463 nM
NC(=O)CNC(=O)[C@H](CCCN=C(N)N)NC(=O)[C@@H]1CCCN1C(=O)[C@@H]1CSSCCC(=O)N[C@@H](Cc2ccc(O)cc2)C(=O)N[C@@H](Cc2ccccc2)C(=O)N[C@@H](CO)C(=O)N[C@@H](CC(N)=O)C(=O)N1 (stereo in doubt)	24.7 nM	13 nM
NC(=O)CNC(=O)[C@H](CCCN=C(N)N)NC(=O)[C@@H]1CCCN1C(=O)[C@@H]1CSSCCC(=O)N[C@@H](Cc2ccc(O)cc2)C(=O)N[C@@H](Cc2ccccc2)C(=O)N[C@@H](CC(N)=O)C(=O)N[C@@H](CC(N)=O)C(=O)N1 (stereo in doubt)	50 nM	–
CCC[C@@H]1NC(=O)[C@H](Cc2ccccc2)NC(=O)[C@H](Cc2ccc(O)cc2)NC(=O)CCSSC[C@@H](C(=O)N2CCC[C@H]2C(=O)N[C@@H](CCCN=C(N)N)C(=O)NCC(N)=O)NC(=O)[C@H](CC(N)=O)NC1=O (stereo in doubt)	24.1 nM	22.5 nM
NC(=O)CNC(=O)[C@H](CCCN=C(N)N)NC(=O)[C@@H]1CCCN1C(=O)[C@@H]1CSSCCC(=O)N[C@@H](Cc2ccc(O)cc2)C(=O)N[C@@H](Cc2ccccc2)C(=O)N[C@@H](Cc2ccccc2)C(=O)N[C@@H](CC(N)=O)C(=O)N1 (stereo in doubt)	1070 nM	80 nM
NCCC[C@@H]1NC(=O)[C@H](Cc2ccccc2)NC(=O)[C@H](Cc2ccc(O)cc2)NC(=O)CCSSC[C@@H](C(=O)N2CCC[C@H]2C(=O)N[C@@H](CCCN=C(N)N)C(=O)NCC(N)=O)NC(=O)[C@H](CC(N)=O)NC1=O (stereo in doubt)	1130 nM	88 nM

Second part, the compound after the results:

Ki (Vasopressin V2 receptor)	Ki (Vasopressin V1a receptor)	Compound
13.7 nM	21.8 nM	C[C@@H]1NC(=O)[C@H](Cc2ccccc2)NC(=O)[C@H](Cc2ccc(O)cc2)NC(=O)CCSSC[C@@H](C(=O)N2CCC[C@H]2C(=O)N[C@@H](CCCN=C(N)N)C(=O)NCC(N)=O)NC(=O)[C@H](CC(N)=O)NC1=O
554 nM	276 nM	NC(=O)CNC(=O)[C@H](CCCN=C(N)N)NC(=O)[C@@H]1CCCN1C(=O)[C@@H]1CSSCCC(=O)N[C@@H](Cc2ccc(O)cc2)C(=O)N[C@@H](Cc2ccccc2)C(=O)NCC(=O)N[C@@H](CC(N)=O)C(=O)N1
1.2 nM	11.4 nM	CC(C)[C@@H]1NC(=O)[C@H](Cc2ccccc2)NC(=O)[C@H](Cc2ccc(O)cc2)NC(=O)CCSSC[C@@H](C(=O)N2CCC[C@H]2C(=O)N[C@@H](CCCN=C(N)N)C(=O)NCC(N)=O)NC(=O)[C@H](CC(N)=O)NC1=O ([Mpa]YFVNCPRG-NH2; disulfide 1-6)
750 nM	151 nM	NC(=O)CNC(=O)[C@H](CCCN=C(N)N)NC(=O)[C@@H]1CCCN1C(=O)[C@@H]1CSSCCC(=O)N[C@@H](Cc2ccc(O)cc2)C(=O)N[C@@H](Cc2ccccc2)C(=O)N[C@@H](CC2CCCCC2)C(=O)N[C@@H](CC(N)=O)C(=O)N1 ([Mpa]YF[Cha]NCPRG-NH2; disulfide 1-6)
117 nM	28.1 nM	CCCC[C@@H]1NC(=O)[C@H](Cc2ccccc2)NC(=O)[C@H](Cc2ccc(O)cc2)NC(=O)CCSSC[C@@H](C(=O)N2CCC[C@H]2C(=O)N[C@@H](CCCN=C(N)N)C(=O)NCC(N)=O)NC(=O)[C@H](CC(N)=O)NC1=O (stereo in doubt)
1.5 nM	2.9 nM	C[C@@H](O)[C@@H]1NC(=O)[C@H](Cc2ccccc2)NC(=O)[C@H](Cc2ccc(O)cc2)NC(=O)CCSSC[C@@H](C(=O)N2CCC[C@H]2C(=O)N[C@@H](CCCN=C(N)N)C(=O)NCC(N)=O)NC(=O)[C@H](CC(N)=O)NC1=O (stereo in doubt)
568 nM	36.3 nM	NCC[C@@H]1NC(=O)[C@H](Cc2ccccc2)NC(=O)[C@H](Cc2ccc(O)cc2)NC(=O)CCSSC[C@@H](C(=O)N2CCC[C@H]2C(=O)N[C@@H](CCCN=C(N)N)C(=O)NCC(N)=O)NC(=O)[C@H](CC(N)=O)NC1=O (stereo in doubt)
1390 nM	48.2 nM	NC(=O)CNC(=O)[C@H](CCCN=C(N)N)NC(=O)[C@@H]1CCCN1C(=O)[C@@H]1CSSCCC(=O)N[C@@H](Cc2ccc(O)cc2)C(=O)N[C@@H](Cc2ccccc2)C(=O)N[C@@H](CCCCN=C(N)N)C(=O)N[C@@H](CC(N)=O)C(=O)N1 (stereo in doubt)
80 nM	75 nM	NC(=O)CNC(=O)[C@H](CCCN=C(N)N)NC(=O)[C@@H]1CCCN1C(=O)[C@@H]1CSSCCC(=O)N[C@@H](Cc2ccc(O)cc2)C(=O)N[C@@H](Cc2ccccc2)C(=O)N[C@@H](Cc2c[nH]c3ccccc23)C(=O)N[C@@H](CC(N)=O)C(=O)N1 (stereo in doubt)
36.8 nM	19.7 nM	NC[C@@H]1NC(=O)[C@H](Cc2ccccc2)NC(=O)[C@H](Cc2ccc(O)cc2)NC(=O)CCSSC[C@@H](C(=O)N2CCC[C@H]2C(=O)N[C@@H](CCCN=C(N)N)C(=O)NCC(N)=O)NC(=O)[C@H](CC(N)=O)NC1=O (stereo in doubt)
621 nM	36.9 nM	NC(=O)CNC(=O)[C@H](CCCN=C(N)N)NC(=O)[C@@H]1CCCN1C(=O)[C@@H]1CSSCCC(=O)N[C@@H](Cc2ccc(O)cc2)C(=O)N[C@@H](Cc2ccccc2)C(=O)N[C@@H](Cc2ccc(O)cc2)C(=O)N[C@@H](CC(N)=O)C(=O)N1 (stereo in doubt)
4420 nM	63.3 nM	NC(=O)CNC(=O)[C@H](CCCN=C(N)N)NC(=O)[C@@H]1CCCN1C(=O)[C@@H]1CSSCCC(=O)N[C@@H](Cc2ccc(O)cc2)C(=O)N[C@@H](Cc2ccccc2)C(=O)N[C@@H](Cc2cccs2)C(=O)N[C@@H](CC(N)=O)C(=O)N1 (stereo in doubt)
131 nM	54.2 nM	N=C(N)NCCC[C@@H]1NC(=O)[C@H](Cc2ccccc2)NC(=O)[C@H](Cc2ccc(O)cc2)NC(=O)CCSSC[C@@H](C(=O)N2CCC[C@H]2C(=O)N[C@@H](CCCN=C(N)N)C(=O)NCC(N)=O)NC(=O)[C@H](CC(N)=O)NC1=O (stereo in doubt)
